MEKK3 PB1 HTS: raises or lowers MEK5 binding to the human MEKK3 PB1 domain | Q99759 | 290,000 tested, 1.4% active | bead-based flow cytometry, Alexa488-MEK5 binding to MEKK3; actives lie on both sides; 0 = blocked by unlabeled MEK5, 100 = vehicle | binding response (% of control), % at 10 µM;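 active means binding response more than 3 SD above or below the average of its plate-row segment, actives on both sides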;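 further: Alexa488 bead fluorescence after subtracting the streptavidin-only scavenger bead signal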
Apaf1 inhib: blocks human Apaf-1 apoptosome activity. O14727. reconstituted apoptosome caspase-3 activity, DEVD-Rh110 fluorescence. inhibition, % at 20 µM. 330,000 tested, 0.71% active. AID 489030; active means inhibition of at least 40% at 20 µM;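 further: plate controls were DMSO wells for no effect and DEVD-CHO caspase inhibitor wells for full effect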
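detection = Rh110 fluorescence intensity | test system = biochemical Apaf-1 apoptosome reconstitution | also added = cytochrome c and DEVD-Rh110 substrate | schedule = 30 min plus 50 min, RT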
UBC13 inh: human UBC13 polyubiquitination inhibition. P61088. UBC13 polyubiquitin chain formation, TR-FRET. inhibition, % at 20 µM. 330,000 tested, 0.47% active. AID 485273; in the data active means inhibition above about 45%, passing the limit was not always enough
Target sequence (P61088 whole entry, looked up): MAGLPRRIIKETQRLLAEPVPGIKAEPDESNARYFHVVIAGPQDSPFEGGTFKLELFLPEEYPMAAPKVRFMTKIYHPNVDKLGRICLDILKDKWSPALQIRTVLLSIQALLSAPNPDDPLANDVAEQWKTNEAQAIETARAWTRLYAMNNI
Pemphigus Ab inh: blocks pemphigus antibody binding to human desmoglein-3 | P32926 | AID 588358 | 310,000 tested, 0.48% active | DSG3-coupled beads, scFv-anti-DSG3-GFP binding, flow cytometry; stronger effect = lower value | binding (percent of control), % at 10 µM;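 active means binding more than 3 SD below its plate's average and above zero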;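 further: hits lower antibody fragment binding to DSG3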
MEKK2 mut-MEK5: signal of MEK5 binding to mutant human MEKK2 PB1 domain; bead flow cytometry, Alexa488-MEK5 binding to MEKK2 mutant; percent response, % at 10 µM; 290,000 tested, 0.35% active; AID 1530; in the data active means percent response above about 24%, passing the limit was not always enough
MEKK2wt PB1 HTS: raises or lowers MEK5 binding to wildtype human MEKK2 PB1 domain. bead flow cytometry, Alexa488-MEK5 binding to MEKK2 WT; actives lie on both sides. AID 1531. binding response (% of control), % at 10 µM. 290,000 tested, 1.1% active. Q9Y2U5; in the data active means binding response below about 67% or above about 130%
MEKK2wt confirm: raises or lowers MEK5 binding to wildtype human MEKK2, retest. shares compounds with MEKK3 PB1 HTS. 5,900 tested, 2.4% active. bead flow cytometry, Alexa488-MEK5 binding to MEKK2 WT; actives lie on both sides. binding response (% of control), % at 10 µM; in the data active means binding response below about 16% or above about 210%; inactive means in between
MEKK2mut confirm: signal of MEK5 binding to mutant human MEKK2, retest | AID 1893 | bead flow cytometry, Alexa488-MEK5 binding to MEKK2 mutant | shares compounds with MEKK3 PB1 HTS | percent response, % at 10 µM | 5,900 tested, 2% active; in the data active means percent response mostly above about 71%, no sharp cut-off; inactive means mostly below about 38%;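 further: higher means compound restores mutant binding toward wildtype level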
MEKK3 confirm: MEKK3-MEK5 PB1 inhibition, single concentration confirmation | bead flow cytometry, Alexa488-MEK5 binding to MEKK3; stronger effect = lower value | shares compounds with MEKK3 PB1 HTS | 5,900 tested, 1.8% active | binding response (% of control), % at 10 µM;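 active means binding response below 72% of control, or above a set upper limit, though filed actives all read lower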;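 further: 100% = DMSO only wells and 0% = binding blocked by excess unlabeled MEK5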
Starred values were filed as active, the others as inactive; ? = inconclusive; . = no result given; [ ] = another dose, or the depositor's remark. Hits are enriched below; roughly 3.2% of the tested compounds scored in any of these assays.

SMILES	MEKK3 PB1 HTS	Apaf1 inhib	UBC13 inh	Pemphigus Ab inh	MEKK2 mut-MEK5	MEKK2wt PB1 HTS	MEKK2wt confirm	MEKK2mut confirm	MEKK3 confirm
CCCCN1CC(O)=C(c2nc(-c3ccc(Br)cc3)cs2)C1=N	89.0	-14.8	-5.8	98.2	-18.0	89.0	.	.	.
Fc1ccc(NC(=S)Nc2ccc(Cl)cc2)cc1	141.0*	-18.7	1.0	99.8	5.0	129.0	99.0	-5.0	97.0
CCn1c(=O)c2sccc2n(Cc2ccc(C)cc2)c1=O	99.0	-15.4	22.5	97.9	1.0	101.0	.	.	.
O=C(Nc1nnc(-c2ccco2)o1)c1cccc(N2C(=O)CCC2=O)c1	129.0*	-8.0	-6.3	.	4.0	117.0	102.0	-5.0	100.0
OCCCCNCc1ccc(OCc2ccc(Cl)cc2Cl)cc1	110.0	14.0	12.0	92.8	34.0*	169.0*	163.0	75.0*	108.0
COc1ccc2[nH]c3c(c2c1)CCN1C(=O)C(CC(=O)NCCC2=CCCCC2)C[C@H](C(=O)N2CCOCC2)[C@@]31C (stereo partly specified)	.	6.9	.	99.8	.	.	.	.	.
Cc1c(Cl)ccc2c(C(=O)NCCN3CCCCC3)cc(-c3ccccn3)nc12	103.0	12.4	20.4	114.3	23.0	166.0*	121.0	6.0	95.0
COc1cc(C(C(=O)NC(C)(C)C)N(Cc2ccc3c(c2)OCO3)C(=O)c2cnccn2)cc(OC)c1OC (stereo unspecified)	40.0*[inhibitor]	-2.2	-4.6	100.0	-14.0	58.0	101.0	-2.0	100.0
COc1ccccc1NS(=O)(=O)c1cc(NC(=O)c2cc3ccccc3oc2=O)ccc1C	157.0*	7.0	-6.6	95.3	0.0	105.0	96.0	-11.0	98.0
CCCNC(=O)N1CCN(S(=O)(=O)c2ccc3c(c2)OCCO3)CC1	.	0.1	-8.6	96.0	.	.	.	.	.
CN1CCN(c2ccc(Cl)cc2NC(=O)c2ccc(S(=O)(=O)N(C)C)cc2)CC1	109.0	-7.1	1.9	95.5	15.0	136.0*	114.0	10.0	100.0
Cc1ccc(C2OC34CCCCCC3C(C#N)(C(=N)O4)C2(C#N)C#N)cc1 (stereo unspecified)	56.0*[inhibitor]	1.8	1.5	100.0	-2.0	88.0	99.0	1.0	103.0
CC(=O)Nc1nnc(SCC(=O)N2CCCc3ccccc32)s1	88.0	-5.3	0.6	96.7	-3.0	96.0	.	.	.
COc1nccnc1NS(=O)(=O)c1ccc(NC(=S)NC(=O)c2ccc(F)c(F)c2)cc1	154.0*	3.9	?	101.3	1.0	106.0	98.0	1.0	97.0
CCOc1ccccc1N(CC(=O)NC1CCCC1)C(=O)CCCC(=O)Nc1ccccn1	2.0*[inhibitor]	1.3	-14.8	102.2	-39.0	2.0*[inhibitor]	95.0	-3.0	98.0
CC(C)CCNC(=O)/C=C/c1ccc(Br)cc1	2.0*[inhibitor]	1.9	7.0	98.3	-15.0	2.0*[inhibitor]	93.0	-15.0	92.0
N=c1n(CC(=O)c2ccc([N+](=O)[O-])cc2)c2ccccc2n1Cc1ccc(Cl)cc1	108.0	-1.6	25.6	111.0	50.0	138.0*	154.0	58.0	108.0
Cc1nc2ccc(NC(=O)[C@H](C)N3C(=O)C4CC=CCC4C3=O)cc2s1 (stereo partly specified)	.	-8.7	10.2	.	.	.	.	.	.
COc1ccc(-c2nnc(SCc3csc(N)n3)n2C)cc1	105.0	-10.4	-6.2	101.8	7.0	106.0	.	.	.
Cc1ccc(S(=O)(=O)N(C)CC(=O)N2CCCCCC2)cc1	106.0	3.2	-0.1	104.0	4.0	105.0	.	.	.
CCOC(=O)N1CCN(C2CCCN(C(=O)c3cccc(N(C)C)c3)C2)CC1 (stereo unspecified)	98.0	0.1	2.1	94.2	-6.0	95.0	.	.	.
COc1ccccc1CN1CC(=O)N2CSC[C@H]2C1=O	93.0	3.2	-3.7	117.5	-6.0	95.0	.	.	.
O=C(Nc1ccc(Cl)cc1)NC1CCCCC1Cc1ccco1 (stereo unspecified)	69.0*[inhibitor]	7.3	5.6	.	-9.0	46.0*[inhibitor]	112.0	18.0	105.0
CC[C@]1(c2cccc(C)c2)C(=O)N(C(=O)OC)N1C(=O)OC	105.0	7.9	-5.7	99.4	59.0*	66.0*	98.0	2.0	102.0
